HIV Env fusion: inhibitors of HIV-1 Env-driven cell-cell fusion, primary screen, HeLa-JRFL effector, CEM21 target cells, luciferase | inhibition, % at 12.3 µM | 1.1% of 360,000 active;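 active = mean replicate inhibition score of at least 50 and every replicate individually at or above 50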;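 note: 0% = plate neutral controls and 100% = maraviroc near 300 nM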
FN deposit inh: inhibitors of fibronectin matrix deposition, primary screen, AH1F cells, Alexa488-fibronectin fluorescence, plate reader. AH1F fibroblasts, overnight. inhibition, % at 12.6 µM. 0.086% of 350,000 active;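 active = mean inhibition across replicates of 30% or more, regardless of how many single replicates reach that level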;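 note: positive control wells lacked labelled fibronectin entirely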
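material = AH1F fibroblast monolayer depositing Alexa488-labelled fibronectin into matrix | amount = 10000 AH1F cells/well | buffer or medium = DMEM plus 2% serum, read in PBS | incubation = 1 h cell adhesion before compound, then overnight fibronectin incubation | detection = fluorescence at 485 nm excitation, 525 nm emission | evaluation = percent inhibition as loss of matrix-bound fibronectin fluorescence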
DENV2 CPE rescue: inhibitors of DENV2 cytopathic effect, primary screen, cell-based, plate reader, single concentration; 1.7% of 350,000 active; CPE inhibition, % at 9.99 µM; DENV2-infected cells, cytopathic effect rescue; AID 651640, 2012; in the data active = CPE inhibition above about 20%, passing the limit was not always enough; tested in BHK-21 cells;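 note: 0% = median of neutral control wells and 100% = median of positive control wells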
rRNA inh HTS: reduced GFP signal of wild-type E. coli, primary screen, bacterial rRNA inhibitor project, GFP/RFP fluorescence, OD600, single point. GFP signal change (wild-type ribosome), % (concentration not given with the values). E. coli WT GFP vs humanized-ribosome RFP mutants, 24 h; active compounds read low; DMSO median 0, no signal -100. 1.6% of 350,000 active;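 active = significant combined selectivity score with lowered wild-type GFP, culture density cut under 30%, mutant RFP and density less affected; inactive = any of these conditions unmet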
PGC1a acetyl inh: inhibitors of PGC1a acetylation signal, primary screen, cell-based, U2OS, AlphaScreen, inhibitor mode; AlphaScreen anti-acetyl-lysine; with virally co-expressed GCN5 acetyltransferase; AID 651687, 2012; inhibition, % at 15.6 µM; 0.17% of 350,000 active;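 active = every replicate shows inhibition of at least 40%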;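 note: 0% = neutral control wells and 100% = positive control wells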
PglD DTNB: C. jejuni PglD acetyltransferase inhibitors, primary screen, biochemical, DTNB colorimetric, single point; inhibition, % at 12.5 µM; UDP-N-acetylbacillosamine N-acetyltransferase PglD (Campylobacter jejuni); 0.098% of 360,000 active; purified PglD enzyme, DTNB colorimetric CoA detection; AID 602405, 2012; in the data active = inhibition above about 16%, passing the limit was not always enough
* hit, by the source's call; ? = inconclusive; . = no result given; ! = not confirmed by another sample; [ ] = another dose, or the depositor's remark. Rows were chosen to be rich in hits. Some 3.5% of all compounds tested hit in one or more screens of this group.

SMILES	HIV Env fusion	FN deposit inh	DENV2 CPE rescue	rRNA inh HTS	PGC1a acetyl inh	PglD DTNB
COCc1cc(N2CCN(C(=O)OC(C)(C)C)C[C@H]2C)ccc1N1CCS(=O)(=O)CC1	59*	-5	-3	11	.	.
C[C@H]1CN([C@@H](C)CO)C(=O)c2cccc(NS(=O)(=O)c3ccc(F)cc3)c2O[C@H]1CN(C)Cc1ccc(C(=O)Nc2ccccc2N)cc1	.	.	22*	-3	-7	.
O=C(O)C1=C[C@@H](C2CCCCC2)C[C@@H](OCc2ccc(CO)cc2)O1	-22	5	?	4	.	2
COc1ccc2cc(C(=O)C3CCCN(Cc4ccccn4)C3)ccc2c1 (stereo not given)	-2	4	.	-35	7	2
Cc1ccc(S(=O)(=O)N(C)C[C@H]2Oc3ccc(NS(C)(=O)=O)cc3CC(=O)N([C@H](C)CO)C[C@@H]2C)cc1	.	-10	.	-1	.	.
O=C(Nc1cc(F)ccc1F)N1CCN(c2ccnc3cc(Cl)ccc23)CC1	17	0	-4	-28*	-11	.
O=C(c1ccccc1)N1CC[C@@H]2[C@H](CO)Nc3ccc(C#CC4CCCCC4)cc3[C@@H]21	.	19	-3	3	-5	.
CC(C)N(C(=O)CSc1nnc(CSc2ncccn2)n1C)C(C)C	-5	-6	33*	13	-9	-162
COc1cccc(NC(=O)C[C@H]2CC[C@@H]3[C@@H](COc4ccc(NC(=O)C5CCCCC5)cc4C(=O)N3C)O2)c1	-10[16.7 µM]	-1	33*	-6	0	0
CCOC(=O)c1sc2nc(NC(=O)C(C)(C)C)sc2c1C	-209	-9	1	-20*	-13	7
COc1ccc2c3c(n(C)c2c1)[C@@H](CO)N(C(=O)C1CC1)CC31CCN(Cc2cccc(F)c2)CC1	.	-1	-25	-2	0	.
O=C(NC(=S)Nc1ccc(Br)c(Cl)c1)C1CC1	-13	7	2	-27*	.	-1
COc1ccc(CC(=O)Nc2cc(Cl)ccc2C(=O)O)cc1	-2	0	-2	-25	11	4
CN1C(=O)c2cc(NC(=O)Nc3cccc(Cl)c3)ccc2OC[C@H]2O[C@@H](CC(=O)NCCc3ccncc3)CC[C@@H]21	.	1	3	-1	-4	3
CC12CCC(C(=O)N3CCC(Cc4ccccc4)CC3)(C(=O)C1=O)C2(C)C (stereo not given)	18	.	-4	-23*	.	.
Cc1nn(-c2ccccc2)c2c1C1(C(=O)N(C)c3ccccc31)C(C#N)=C(N)O2 (stereo not given)	28	13	.	.	.	.
CCc1ccc(NC(=O)CN(C)S(=O)(=O)c2ccc3[nH]c(=O)oc3c2)cc1	.	.	.	.	7	3
C[C@H](CO)N1C[C@H](C)[C@@H](CN(C)CC2CC2)Oc2c(NC(=O)Nc3ccc(C(F)(F)F)cc3)cccc2C1=O	5[16.7 µM]	.	-2	-8	-4	0
COCC(=O)Nc1ccc2c(c1)OC[C@@H](C)N(Cc1cccc(F)c1)C[C@@H](C)[C@@H](OC)CN(C)C2=O	14[16.7 µM]	9	-2	2	-1	6
Cc1ccc(-c2csc(NC(=O)c3cccc(C)c3)c2C(=O)O)cc1	5	0	-1	-38*	-2	7
COc1cccc(NC(=O)N[C@@H]2CC[C@@H](CC(=O)Nc3ccc(-c4ccccc4)cc3)O[C@H]2CO)c1	14[16.7 µM]	-5	3	-2	3	-4
CCOc1ccc(/C=C(\C(=O)O)c2ccc(S(=O)(=O)N3CCCCC3)s2)cc1OC	-27	-4	1	-23*	11	-1
